Assay results taken from ChEMBL document CHEMBL3098012, “A novel tamoxifen derivative, ridaifen-F, is a nonpeptidic small-molecule proteasome inhibitor” (Eur J Med Chem, 2014).
Activity calls are given as the source filed them. The calls are words filed in the database; no cut-off is given here.

Key:
[1] = Inhibition of chymotrypsin-like activity of Saccharomyces cerevisiae 20S proteasome beta 5 subunit
[2] = biological target: T1, Proteasome component C5 (Homo sapiens) (UniProt P20618); test: Inhibition of biotin-labeled belactosin A binding to human 20S proteasome beta 1 subunit at 10 uM preincubated for 1 hr followed by biotin-labeled belactosin A treatment measured after 1 hr by Western blotting analysis
T1 sequence (whole entry): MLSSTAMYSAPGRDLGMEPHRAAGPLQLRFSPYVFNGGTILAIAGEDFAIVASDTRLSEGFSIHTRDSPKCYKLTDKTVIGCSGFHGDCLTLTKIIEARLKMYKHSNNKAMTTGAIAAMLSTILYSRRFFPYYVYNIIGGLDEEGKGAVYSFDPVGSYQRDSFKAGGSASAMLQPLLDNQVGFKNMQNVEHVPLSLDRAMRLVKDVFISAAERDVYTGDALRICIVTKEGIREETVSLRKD
How it was run: (§1)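 Purified human 20S proteasome preincubated 1 h at 37 °C with varying compound levels, then biotin-belactosin A added to 1 µM for a further 1 h. Proteins separated by SDS-PAGE, blotted to PVDF, milk-blocked; biotin-labelled subunits detected with streptavidin-HRP and ECL.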

[3] = biological target: T2, Proteasome Macropain subunit MB1 (Homo sapiens, UniProt P28074); test: Noncompetitive inhibition of chymotrypsin-like activity of human 20S proteasome beta 5 subunit assessed as hydrolysis of succinyl-LLVY-AMC fluorogenic substrate Lineweaver-Burk plot analysis
T2 sequence (P28074 whole entry): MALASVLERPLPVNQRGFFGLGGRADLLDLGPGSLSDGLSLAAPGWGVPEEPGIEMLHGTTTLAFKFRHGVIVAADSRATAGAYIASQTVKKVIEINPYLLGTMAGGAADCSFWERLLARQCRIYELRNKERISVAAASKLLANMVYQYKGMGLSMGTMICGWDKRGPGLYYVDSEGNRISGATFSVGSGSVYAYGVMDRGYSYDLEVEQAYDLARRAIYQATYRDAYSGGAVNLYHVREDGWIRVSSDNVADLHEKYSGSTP

[4] = tested on: HeLa; test: Inhibition of proteasome in human HeLa cells assessed as accumulation of ubiquitinated proteins at 30 uM after 24 hrs by Western blotting analysis; type: cell-based
How it was run: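 HeLa cells, 4×10^5 cells/well, treated 24 h with compound; vehicle control 0.25% DMSO. Lysed in Tris–HCl/2% SDS/glycerol buffer with protease and phosphatase inhibitors; 30 µg protein run on SDS-PAGE, PVDF blot probed with anti-ubiquitin (1:200), actin as loading reference, HRP secondary, ECL detection.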

[5] = tested on: HeLa; test: Induction of apoptosis in human HeLa cells assessed as caspase 3 cleavage at 1 to 30 uM after 24 hrs by Western blotting analysis; type: functional, cell-based
[6] = tested on: HeLa; test: Cell cycle arrest in human HeLa cells assessed as accumulation at sub G1 phase at 10 uM after 24 hrs by propidium iodide staining-based flow cytometric analysis (reference value: 2.2%); type: functional
[7] = biological target: T3, Proteasome Macropain subunit MB1 (Homo sapiens) (UniProt P28074); test: Inhibition of biotin-labeled belactosin A binding to human 20S proteasome beta 5 subunit at 100 uM preincubated for 1 hr followed by biotin-labeled belactosin A treatment measured after 1 hr by Western blotting analysis; how it was run: as §1
T3 sequence (whole entry): T2 sequence (P28074 whole entry)

[8] = Cytotoxicity against ER-negative HEK293 cells after 48 hrs by MTT assay; type: cell-based; settings: human
How it was run: (§2)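 HEK293 (DMEM) or HL-60 (IMDM) cells, each with 10% FBS plus penicillin/streptomycin, seeded 5×10^3 cells/well in duplicate. Exposed 48 h to compound at […]. MTT reduction read as 560/750 nm absorbance ratio after HCl/2-propanol extraction. CyT50 from inhibition curve; means of triplicate.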

[9] = tested on: HeLa; test: Induction of apoptosis in human HeLa cells assessed as PARP cleavage after 24 hrs by Western blotting analysis; type: functional, cell-based
How it was run: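 HeLa cells seeded 4×10^5 cells/well, incubated 24 h with varying compound concentrations; PARP cleavage detected in lysates by Western blotting.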

[10] = biological target: T2, Proteasome Macropain subunit MB1; test: Inhibition of chymotrypsin-like activity of human 20S proteasome beta 5 subunit assessed as hydrolysis of succinyl-LLVY-AMC fluorogenic substrate measured for 1 hr by fluorometric analysis
How it was run: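 Purified human 20S proteasome (0.1 µg) incubated at 37 °C with 50 µM succinyl-LLVY-AMC (CT-L) or 20 µM Z-LLE-AMC (PGPH) and compound at 0.01–10 µM in 25 mM HEPES, 0.5 mM EDTA, 0.03% SDS. IC50 taken from inhibition curve; means of three experiments.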

[11] = tested on: HL-60; test: Cytotoxicity against […] human HL60 cells after 48 hrs by MTT assay; type: functional; settings: HL-60, 48 h; how it was run: as §2
[12] = biological target: T3, Proteasome Macropain subunit MB1 (Homo sapiens); test: Inhibition of biotin-labeled belactosin A binding to human 20S proteasome beta 5 subunit at 1 to 100 uM preincubated for 1 hr followed by biotin-labeled belactosin A treatment measured after 1 hr by Western blotting analysis; how it was run: as §1
[13] = organism: Homo sapiens; test: Inhibition of calpain (unknown origin) at >10 uM
[14] = organism: Homo sapiens; test: Inhibition of cathepsin (unknown origin) at >10 uM
[15] = biological target: T1, Proteasome component C5 (Homo sapiens); test: Inhibition of biotin-labeled belactosin A binding to human 20S proteasome beta 1 subunit preincubated for 1 hr followed by biotin-labeled belactosin A treatment measured after 1 hr by Western blotting analysis; how it was run: as §1
[16] = tested on: HeLa; test: Cell cycle arrest in human HeLa cells assessed as accumulation at sub G1 phase at 60 uM after 24 hrs by propidium iodide staining-based flow cytometric analysis (reference value: 2.2%); type: functional

- IC50 [1]: 1800 nM
- inhibition [2]: Active
- Ki [3]: 580 nM
- inhibition [7]: Active
- IC50 [10]: 640 nM
- inhibition [12]: Active
- inhibition [13]: inactive
- inhibition [14]: inactive
- inhibition [15]: Dose-dependent effect
Compound: CCC(=C(c1ccc(OCCN2CCCCCC2)cc1)c1ccc(OCCN2CCCCCC2)cc1)c1ccccc1
- inhibition [4]: Active
- Activity [5]: Active
- Activity [6]: 3.4%
- CC50 at 48 h [8]: 4380 nM
- Activity [9]: Dose-dependent effect
- CC50 [11]: 3420 nM
- Activity [16]: 4.7%
